The text below walks through data of ChEMBL document CHEMBL1131151, “Novel cyclic compounds as potent phosphodiesterase 4 inhibitors” (J Med Chem, 1998).

The nature of test [1]: (§1) Inhibition of tumor necrosis factor alpha (TNF-alpha) release in murine endotoxemia model after peroral administration. The method, boiled down: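 Male Balb/c mice, 20–25 g, were dosed orally in 0.25% methylcellulose/0.2% Tween-20 in water 4 h before an ip challenge with E. coli 055:B5 LPS at 30 μg/mouse. ED50 was taken from dose–response curves, n = 6 animals/group.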

Test [2] concerns Canis familiaris. Description: Emetic effect in dogs at 3 mg/kg intravenous dose, 0 of 4 animals affected. It counts as functional, Canis lupus familiaris.
In test [3] the target is T1, Phosphodiesterase 4 (Homo sapiens, UniProt P27815+Q08499+Q07343+Q08493). As to the kind of experiment: Concentration to inhibit 50% of Phosphodiesterase 4 (PDE-4) from guinea pig macrophages. Type of test: protein assay, Cavia porcellus. The following applies: target entry is the homologue from another species. The method, boiled down: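 Enzyme source: homogenate of guinea pig peritoneal macrophages, Percoll-purified and adherence-selected, from Dunkin Hartley animals pretreated with horse serum. Two-step radioisotopic hydrolysis assay with 1 μM cAMP substrate in 20 mM Tris-HCl pH 8.0, 10 mM MgCl2, 4 mM 2-mercaptoethanol, 0.2 mM EGTA, 0.05 mg/mL BSA.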

Test [4] has as its target T1, Phosphodiesterase 4. Description: Binding affinity at Phosphodiesterase 4 by measuring displacement of (+/-)-[3H]- Rolipram to guinea pig brain membranes. It counts as tissue-based, Cavia porcellus. Conditions: target entry is the homologue from another species. The method, boiled down:
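Guinea pig brain membranes (amount equal to 500 μg brain tissue per sample) incubated with 2 nM (±)-[3H]rolipram (24.7 Ci/mmol).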

Test [5] deals with Canis familiaris. Description: Emetic effect in dogs at 0.01 mg/kg intravenous dose, 1 of 2 animals affected. It counts as functional, Canis lupus familiaris. The method, boiled down:
(§2)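 Male and female beagles, 1–2 years old, 8–10 kg, food withheld the morning of testing. Compound in 100% DMSO given as a slow iv bolus into the cephalic vein over 30 s at 0.03 mL/kg. Dogs observed for up to 2 h or until emesis occurred. Usually 4 dogs (2 male, 2 female) per test.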

Another test relates to PBMC. Description: Inhibition of TNF-alpha release from LPS-stimulated human mononuclear cells. It counts as functional, cell-based.
For test [6], the system named is Canis familiaris. As to the kind of experiment: Emetic effect in dogs at 0.03 mg/kg intravenous dose, 2 of 2 animals affected. It counts as functional, Canis lupus familiaris. The method, boiled down:
as §2

Test [7] is described as follows: as §1. The method, boiled down:
(§3)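 Male Balb/c mice, 20–25 g, dosed orally in 0.25% methylcellulose/0.2% Tween-20 in water 4 h before ip challenge with E. coli 055:B5 LPS at 30 μg/mouse. Serum TNF-α measured by ELISA. ED50 taken from dose–response curves, n = 6 mice/group.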
This is another data set of the same source.

Test [8] has as its system Canis familiaris. As to the kind of experiment: Emetic effect in dogs at 0.2 mg/kg intravenous dose, 2 of 2 animals affected. Type of test: functional, Canis lupus familiaris. The method, boiled down:
as §2

The nature of test [9]: Inhibition of tumor necrosis factor alpha (TNF-alpha) release in murine endotoxemia model. The method, boiled down:
as §3

In test [10] the test system is Canis familiaris. As to the kind of experiment: Emetic effect in dogs at 1 mg/kg intravenous dose, 0 of 4 animals affected. Type of test: functional, Canis lupus familiaris. The method, boiled down:
as §2

Test [11] is described as follows: Inhibition of tumor necrosis factor alpha (TNF-alpha) release in murine endotoxemia model after peroral administration at 30 mg/kg. It counts as organism-based. On the set-up: dose 30 mg/kg.
For test [12], the system named is Canis familiaris. As to the kind of experiment: Emetic effect in dogs at 0.7 mg/kg intravenous dose, 0 of 4 animals affected. It counts as functional, Canis lupus familiaris. The method, boiled down:
as §2

The structures appear in SMILES notation.

One may read the ED50 as the dose at which the effect has come halfway, by size or by number of responders. Higher therefore signals a need for a large dose. A word on the IC50: it is the concentration that inhibits the measured activity by half. Low readings indicate greater potency, high ones weaker potency. As a reminder, the Ki is a measure of affinity in units of concentration, obtained from inhibition or displacement. Low values mean higher affinity, high ones lower affinity. As for `COc1ccc(C2(Cc3ccncc3)C(=O)c3ccc(OC(=O)N4CCC(N5CCCCC5)CC4)cc3C2=O)cc1OC1CCCC1` (stereo unspecified), it took a dose of 15 mg/kg to reach the 50% effect level in test [1] (ED50). In addition, in the test with Canis familiaris [2], the Ratio is 0. At Phosphodiesterase 4 [3], this molecule came in with a half-maximal inhibitory concentration (IC50) of 30 nM. The Ki at Phosphodiesterase 4 [4] turned out to be 20 nM.

Regarding `COc1ccc(C2CNC(=O)C2)cc1OC1CCCC1` (stereo unspecified) [ROLIPRAM], the figures for the Ratio in the test with Canis familiaris [5], with Canis familiaris [6] and with Canis familiaris [8] were 1, 2 and 2, respectively. In the test on PBMC, the half-maximal inhibitory concentration (IC50) worked out at 500 nM. It took a dose of 8 mg/kg to reach the 50% effect level in test [7] (ED50).

With `COc1ccc(C2(Cc3ccncc3)C(=O)c3ccc(O)cc3C2=O)cc1OC1CCCC1` (stereo unspecified), the IC50 against Phosphodiesterase 4 [3] was 100 nM. On Phosphodiesterase 4 [4], this molecule yielded an inhibition constant (Ki) of 45 nM.

As for `COc1ccc(C2(Cc3ccccc3)C(=O)c3ccccc3C2=O)cc1OC1CCCC1`, the IC50 on Phosphodiesterase 4 [3] turned out to be 500 nM. On Phosphodiesterase 4 [4], the Ki amounted to 2300 nM.

Consider `COc1ccc(C2(Cc3ccncc3)Cc3cc(OCc4ccccc4)ccc3C2=O)cc1OC1CCCC1` (stereo unspecified), for which, at Phosphodiesterase 4 [3], the IC50 was 20 nM. Moreover, on Phosphodiesterase 4 [4], the Ki is recorded as 60 nM.

Regarding `COc1ccc(C2(Cc3ccncc3)C(=O)c3ccc(OCC(=O)O)cc3C2=O)cc1OC1CCCC1` (stereo unspecified), the IC50 against Phosphodiesterase 4 [3] came to 50 nM. At Phosphodiesterase 4 [4], this molecule returned an inhibitory constant (Ki) of 20 nM.

`COc1ccc([C@H](Cc2ccncc2)c2ccccc2)cc1OC1CCCC1` [CDP840]: the ED50 in test [9] turned out to be 25 mg/kg. Moreover, the Ratio in the test with Canis familiaris [10] is 0.

At Phosphodiesterase 4 [3], `COc1ccc(C2(Cc3ccc(O)cc3)C(=O)c3ccccc3C2=O)cc1OC1CCCC1` had an IC50 of 70 nM. In addition, the inhibitory constant (Ki) at Phosphodiesterase 4 [4] is on record as 260 nM.

Molecule `COc1ccc(C2C(=O)c3ccccc3C2=O)cc1OC1CCCC1` registered an IC50 at Phosphodiesterase 4 [3] above 10000 nM. For the same molecule, the Ki at Phosphodiesterase 4 [4] is reported as above 10000 nM.

Take `COc1ccc(C2(Cc3ccncc3)Cc3ccccc3C2)cc1OC1CCCC1`: on Phosphodiesterase 4 [3], the concentration for half-maximal inhibition (IC50) was 750 nM. The same molecule returned a Ki on Phosphodiesterase 4 [4] of 1600 nM.

The molecule `CCOc1ccc2c(c1)C(=O)C(Cc1ccncc1)(c1ccc(OC)c(OC3CCCC3)c1)C2=O` (stereo unspecified) registered an IC50 against Phosphodiesterase 4 [3] of 12 nM. The molecule further displayed a Ki on Phosphodiesterase 4 [4] of 20 nM.

With `COc1ccc(C2(Cc3ccncc3)C(=O)c3ccc(OCc4ccncc4)cc3C2=O)cc1OC1CCCC1` (stereo unspecified), the IC50 against Phosphodiesterase 4 [3] turned out to be 14 nM. At Phosphodiesterase 4 [4], the Ki is listed as 30 nM.

Consider `COc1ccc(C2(Cc3c(Cl)cncc3Cl)C(=O)c3ccccc3C2=O)cc1OC1CCCC1`, for which, on Phosphodiesterase 4 [3], the concentration for half-maximal inhibition (IC50) is recorded as 3000 nM. For the same molecule, the Ki at Phosphodiesterase 4 [4] came out at 1700 nM.

As for `COc1ccc(C2(Cc3ccncc3)C(O)c3ccccc3C2O)cc1OC1CCCC1` (stereo unspecified), the half-maximal inhibitory concentration (IC50) at Phosphodiesterase 4 [3] is reported as above 10000 nM. Also, the inhibitory constant (Ki) at Phosphodiesterase 4 [4] is listed as above 10000 nM.

One may read the inhibition as how much of the control response was suppressed. Molecule `COc1ccc(C2(Cc3ccncc3)C(=O)c3ccccc3C2=O)cc1OC1CCCC1` showed an inhibition in [11] of 0%. The IC50 with PBMC worked out at 200 nM; at Phosphodiesterase 4 [3], 30 nM. On Phosphodiesterase 4 [4], this molecule displayed an inhibitory constant (Ki) of 10 nM.

Molecule `COc1ccc(C2(Cc3ccncc3)C(=O)c3ccc(OCc4ccccc4)cc3C2=O)cc1OC1CCCC1` (single isomer, unassigned; (+)) [listing 1 of 2 here] came in with an inhibition in [11] of 40%.

For `COc1ccc(C2(Cc3cc[n+]([O-])cc3)C(=O)c3ccccc3C2=O)cc1OC1CCCC1`, the IC50 against Phosphodiesterase 4 [3] is on record as 50 nM. The molecule also registered a Ki on Phosphodiesterase 4 [4] of 20 nM.

In turn, `COc1ccc(C2(Cc3ccncc3)C(=O)c3ccc(OCc4ccccc4)cc3C2=O)cc1OC1CCCC1` (stereo in doubt; (+)-18) had a half-maximal inhibitory concentration (IC50) at Phosphodiesterase 4 [3] of 30 nM. The Ki on Phosphodiesterase 4 [4] is on record as 20 nM.

For the molecule `COc1ccc(C2(Cc3ccncc3)C(=O)c3ccc(OCc4ccccc4)cc3C2=O)cc1OC1CCCC1` (single isomer, unassigned; (+)) [listing 2 of 2 here], the Ratio in the test with Canis familiaris [12] and in the test on Canis familiaris [2] was 0 in each case. The concentration for half-maximal inhibition (IC50) in the test with PBMC came out at 200 nM; against Phosphodiesterase 4 [3], 4 nM. The molecule also showed a Ki at Phosphodiesterase 4 [4] of 20 nM.

With `COc1ccc(C2(Cc3ccncc3)C(=O)c3ccc(OC4CCN(C)CC4)cc3C2=O)cc1OC1CCCC1` (stereo unspecified), the 50% inhibitory concentration (IC50) on Phosphodiesterase 4 [3] was 30 nM. In addition, the Ki on Phosphodiesterase 4 [4] came to 60 nM.

On Phosphodiesterase 4 [3], `COc1ccc(C2(Cc3ccncc3)C(=O)c3ccc(OCc4ccccc4)cc3C2=O)cc1OC1CCCC1` (stereo in doubt; (+)-17) registered a concentration for half-maximal inhibition (IC50) of 6 nM. At Phosphodiesterase 4 [4], this molecule returned a Ki of 20 nM.
